# ChEMBL document CHEMBL1122433, “1-(4-Aminobenzyl)-and 1-(4-aminophenyl)isoquinoline derivatives: synthesis and evaluation as potential irreversible cyclic nucleotide phosphodiesterase inhibitors” (J Med Chem, 1983)
# Columns and labels:
# [1] = molecular target: Phosphodiesterase 1 (Bos taurus, UniProt Q01061+P14100); test: Inhibitory activity against cyclic nucleotide phosphodiesterase in bovine heart carried out at 37 C with cAMP […] as substrate.; format: tissue-based
# Procedure, shortened: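 Crude bovine heart phosphodiesterase containing protein activator and calcium. Assay used 1 µM cAMP substrate with separation of 5'-AMP on Dowex resin. Time and protein adjusted to keep hydrolysis under 25%. I50 interpolated from at least five inhibition values against log inhibitor concentration (10^-7 to 10^-4 M). Triplicate assays, 3-5 experiments, mean ± standard error.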
# [2] = molecular target: T1, Phosphodiesterase 1 (Rattus norvegicus, UniProt Q63421+Q9EPR9+Q01066); test: Inhibition of Ca-dependent phosphodiesterase from Rat cerebral cortex using 1 uM cGMP; format: tissue-based
# Procedure, shortened: (§1)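 Calcium-dependent enzyme from female Sprague-Dawley rat (200-250 g) cerebral cortex crude extract, taken by Sephadex G-200 gel filtration. Activity measured by polyacrylamide-boronate affinity gel chromatography with 1 µM cAMP or cGMP as substrate. Time and protein adjusted to keep hydrolysis under 25%. I50 interpolated from at least five inhibition values against log inhibitor concentration (10^-7 to 10^-4 M). Triplicate assays, 3-5 experiments, mean ± standard error.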
# [3] = molecular target: T2, Phosphodiesterase 1 (Rattus norvegicus) (UniProt Q63421+Q9EPR9+Q01066); test: Inhibition of Ca-dependent phosphodiesterase from rat cerebral cortex at 25 uM with 1 uM cGMP, after pre-incubation at 25 uM; format: functional, tissue-based; parameters: scale not given: the % may be the effect or the level left
# Procedure, shortened: (§2)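 Purified calcium-dependent enzyme from rat cerebral cortex (Sephadex G-200 fraction) preincubated with inhibitor at the stated concentration. It was then diluted 1000-fold and assayed with 1 µM cGMP by polyacrylamide-boronate gel chromatography. Assays ran either without further drug or with drug re-added at the preincubation concentration. Activity was compared with enzyme preincubated without inhibitor.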
# [4] = molecular target: T2, Phosphodiesterase 1 (Rattus norvegicus); test: Inhibition of Ca-dependent phosphodiesterase from rat cerebral cortex with 1 uM cGMP without compound, after pre-incubation with 2 or 25 uM (negative control); format: functional, tissue-based; parameters: scale not given: the % may be the effect or the level left; procedure, shortened: as §2
# [5] = molecular target: T1, Phosphodiesterase 1; test: Inhibition of Ca-dependent phosphodiesterase from Rat cerebral cortex using 1 uM cAMP; format: tissue-based; procedure, shortened: as §1
# [6] = molecular target: T2, Phosphodiesterase 1 (Rattus norvegicus); test: Inhibition of Ca-dependent phosphodiesterase from rat cerebral cortex at 2 uM with 1 uM cGMP, after pre-incubation at 2 uM; format: functional, tissue-based; parameters: scale not given: the % may be the effect or the level left; procedure, shortened: as §2
I50 [1] [µM],I50 [2] [µM],Activity [3] [%],Activity [4] [%],I50 [5] [µM],Activity [6] [%],Compound
10,,,,,,C=CC(=O)Nc1ccc(Cc2nccc3cc(OC)c(OC)cc23)cc1
14,> 100,104,100,35,,COC(=O)/C=C/C(=O)Nc1ccc(-c2nccc3cc(OC)c(OC)cc23)cc1
5.3,1.1,,99,1.7,14,COC(=O)/C=C\C(=O)Nc1ccc(-c2nccc3cc(OC)c(OC)cc23)cc1
12,30,50,103,10,,C=CC(=O)Nc1ccc(-c2nccc3cc(OC)c(OC)cc23)cc1
5,6.8,,105,2.3,19,COc1cc2ccnc(-c3ccc(NC(=O)CCl)cc3)c2cc1OC

# The next lines start with the compound.
Compound,I50 [1] [µM],I50 [2] [µM],Activity [3] [%],Activity [4] [%],I50 [5] [µM],Activity [6] [%]
COc1cc2ccnc(Cc3ccc(N(CCCl)CCCl)cc3)c2cc1OC,5.3,,,,,
COc1cc2ccnc(Cc3ccc(NC(=O)CCl)cc3)c2cc1OC,3.9,,,,,
COc1cc2ccnc(Cc3ccc(N)cc3)c2cc1OC,7.7,,,,,
COC(=O)/C=C/C(=O)Nc1ccc(Cc2nccc3cc(OC)c(OC)cc23)cc1,8,,,,,
COc1cc2ccnc(Cc3ccc(NCCCl)cc3)c2cc1OC,4.1,,,,,
COc1cc2ccnc(-c3ccc(N)cc3)c2cc1OC,7.4,2.1,,103,3.4,16
COc1cc2ccnc(-c3ccc(N(CCCl)CCCl)cc3)c2cc1OC,5.2,15,45,100,7.3,
COC(=O)/C=C\C(=O)Nc1ccc(Cc2nccc3cc(OC)c(OC)cc23)cc1,4,,,,,
COc1cc2ccnc(-c3ccc(NCCCl)cc3)c2cc1OC,3.5,12,,102,2.9,21
COc1ccc(Cc2nccc3cc(OC)c(OC)cc23)cc1OC [PAPAVERINE],8.8,21,,,12,
